System: Fibroblast
Experiment: Multiplex assay against human fibroblast
Type: toxicity, cell-based
How it was run: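 Hoechst33342, BioTracker Green Microtubule Cytoskeleton Dye, MitoTracker Red and Annexin V Alexa Fluor 680 were added to live cells at seeding, and imaging on a CQ1 microscope at 37°C and 5% CO2 followed compound addition. Gating by CellPathfinder machine learning separated cells into Hoechst high-intensity objects or normal cells, then normal cells into healthy, pyknosed or fragmented nuclei, then pyknosed cells into mitotic or apoptotic. Per cents of healthy-nucleus cells are reported for the tubulin, mitochondrial-mass and membrane-permeability phenotypes.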

[1] = 12 h, 1 µM, compound concentration 1 uM, replicate 1
[2] = 12 h, 1 µM, compound concentration 1 uM, replicate 2
[3] = 12 h, 10 µM, compound concentration 10 uM, replicate 1
[4] = 12 h, 10 µM, compound concentration 10 uM, replicate 2
[5] = 24 h, 1 µM, compound concentration 1 uM, replicate 1
[6] = 24 h, 1 µM, compound concentration 1 uM, replicate 2
[7] = 24 h, 10 µM, compound concentration 10 uM, replicate 1
[8] = 24 h, 10 µM, compound concentration 10 uM, replicate 2
[9] = 48 h, 1 µM, compound concentration 1 uM, replicate 1
[10] = 48 h, 1 µM, compound concentration 1 uM, replicate 2
[11] = 48 h, 10 µM, compound concentration 10 uM, replicate 1
[12] = 48 h, 10 µM, compound concentration 10 uM, replicate 2

CC[C@@H](C)Nc1nc(C)nc2c(-c3ccc(OC)nc3C)c(C)nn12 [PEXACERFONT]
Population Apoptotic (%) [1]: 40% | Population Fragmented Nuclei (%) [1]: 12% | Population Healthy Nuclei (%) [1]: 66% | Population Hoechst High Intensity Objects (%) [1]: 1% | Population Membrane Permeable-Phenotype (%) [1]: 2% | Population Mitochondria Different-Phenotype (%) [1]: 4% | Population Mitotic Cells (%) [1]: 60% | Population Normal (%) [1]: 98% | Population Pyknosed Nuclei (%) [1]: 20% | Population Tubulin-Different-Phenotype (%) [1]: 35% | Total Cell Count [1]: 147 | Population Apoptotic (%) [2]: 25% | Population Fragmented Nuclei (%) [2]: 32% | Population Healthy Nuclei (%) [2]: 44% | Population Hoechst High Intensity Objects (%) [2]: 2% | Population Membrane Permeable-Phenotype (%) [2]: 15% | Population Mitotic Cells (%) [2]: 75% | Population Normal (%) [2]: 97% | Population Pyknosed Nuclei (%) [2]: 24% | Population Tubulin-Different-Phenotype (%) [2]: 65% | Total Cell Count [2]: 103 | Population Apoptotic (%) [3]: 43% | Population Fragmented Nuclei (%) [3]: 15% | Population Healthy Nuclei (%) [3]: 55% | Population Hoechst High Intensity Objects (%) [3]: 2% | Population Membrane Permeable-Phenotype (%) [3]: 0% | Population Mitochondria Different-Phenotype (%) [3]: 19% | Population Mitotic Cells (%) [3]: 56% | Population Normal (%) [3]: 97% | Population Pyknosed Nuclei (%) [3]: 29% | Population Tubulin-Different-Phenotype (%) [3]: 62% | Total Cell Count [3]: 143 | Population Apoptotic (%) [4]: 38% | Population Fragmented Nuclei (%) [4]: 21% | Population Healthy Nuclei (%) [4]: 40% | Population Hoechst High Intensity Objects (%) [4]: 8% | Population Membrane Permeable-Phenotype (%) [4]: 7% | Population Mitochondria Different-Phenotype (%) [4]: 9% | Population Mitotic Cells (%) [4]: 61% | Population Normal (%) [4]: 91% | Population Pyknosed Nuclei (%) [4]: 38% | Population Tubulin-Different-Phenotype (%) [4]: 68% | Total Cell Count [4]: 147 | Population Apoptotic (%) [5]: 52% | Population Fragmented Nuclei (%) [5]: 16% | Population Healthy Nuclei (%) [5]: 70% | Population Hoechst High Intensity Objects (%) [5]: 1% | Population Membrane Permeable-Phenotype (%) [5]: 0% | Population Mitochondria Different-Phenotype (%) [5]: 3% | Population Mitotic Cells (%) [5]: 47% | Population Normal (%) [5]: 98% | Population Pyknosed Nuclei (%) [5]: 13% | Population Tubulin-Different-Phenotype (%) [5]: 38% | Total Cell Count [5]: 157 | Population Apoptotic (%) [6]: 47% | Population Fragmented Nuclei (%) [6]: 35% | Population Healthy Nuclei (%) [6]: 42% | Population Hoechst High Intensity Objects (%) [6]: 3% | Population Membrane Permeable-Phenotype (%) [6]: 20% | Population Mitochondria Different-Phenotype (%) [6]: 2% | Population Mitotic Cells (%) [6]: 52% | Population Normal (%) [6]: 96% | Population Pyknosed Nuclei (%) [6]: 22% | Population Tubulin-Different-Phenotype (%) [6]: 61% | Total Cell Count [6]: 108 | Population Apoptotic (%) [7]: 37% | Population Fragmented Nuclei (%) [7]: 16% | Population Healthy Nuclei (%) [7]: 56% | Population Hoechst High Intensity Objects (%) [7]: 1% | Population Membrane Permeable-Phenotype (%) [7]: 2% | Population Mitochondria Different-Phenotype (%) [7]: 10% | Population Mitotic Cells (%) [7]: 62% | Population Normal (%) [7]: 98% | Population Pyknosed Nuclei (%) [7]: 27% | Population Tubulin-Different-Phenotype (%) [7]: 68% | Total Cell Count [7]: 139 | Population Apoptotic (%) [8]: 38% | Population Fragmented Nuclei (%) [8]: 18% | Population Healthy Nuclei (%) [8]: 47% | Population Hoechst High Intensity Objects (%) [8]: 7% | Population Membrane Permeable-Phenotype (%) [8]: 20% | Population Mitochondria Different-Phenotype (%) [8]: 6% | Population Mitotic Cells (%) [8]: 61% | Population Normal (%) [8]: 92% | Population Pyknosed Nuclei (%) [8]: 33% | Population Tubulin-Different-Phenotype (%) [8]: 76% | Total Cell Count [8]: 143 | Population Apoptotic (%) [9]: 54% | Population Fragmented Nuclei (%) [9]: 15% | Population Healthy Nuclei (%) [9]: 69% | Population Hoechst High Intensity Objects (%) [9]: 8% | Population Membrane Permeable-Phenotype (%) [9]: 1% | Population Mitochondria Different-Phenotype (%) [9]: 0% | Population Mitotic Cells (%) [9]: 45% | Population Normal (%) [9]: 91% | Population Pyknosed Nuclei (%) [9]: 15% | Population Tubulin-Different-Phenotype (%) [9]: 30% | Total Cell Count [9]: 160 | Population Apoptotic (%) [10]: 25% | Population Fragmented Nuclei (%) [10]: 40% | Population Healthy Nuclei (%) [10]: 45% | Population Hoechst High Intensity Objects (%) [10]: 1% | Population Membrane Permeable-Phenotype (%) [10]: 26% | Population Mitochondria Different-Phenotype (%) [10]: 4% | Population Mitotic Cells (%) [10]: 75% | Population Normal (%) [10]: 98% | Population Pyknosed Nuclei (%) [10]: 14% | Population Tubulin-Different-Phenotype (%) [10]: 52% | Total Cell Count [10]: 113 | Population Apoptotic (%) [11]: 87% | Population Fragmented Nuclei (%) [11]: 23% | Population Healthy Nuclei (%) [11]: 53% | Population Hoechst High Intensity Objects (%) [11]: 3% | Population Membrane Permeable-Phenotype (%) [11]: 0% | Population Mitochondria Different-Phenotype (%) [11]: 14% | Population Mitotic Cells (%) [11]: 12% | Population Normal (%) [11]: 96% | Population Pyknosed Nuclei (%) [11]: 22% | Population Tubulin-Different-Phenotype (%) [11]: 62% | Total Cell Count [11]: 144 | Population Apoptotic (%) [12]: 52% | Population Fragmented Nuclei (%) [12]: 32% | Population Healthy Nuclei (%) [12]: 50% | Population Hoechst High Intensity Objects (%) [12]: 4% | Population Membrane Permeable-Phenotype (%) [12]: 12% | Population Mitochondria Different-Phenotype (%) [12]: 9% | Population Mitotic Cells (%) [12]: 47% | Population Normal (%) [12]: 95% | Population Pyknosed Nuclei (%) [12]: 16% | Population Tubulin-Different-Phenotype (%) [12]: 76% | Total Cell Count [12]: 134
